Screens: PubChem, Broad Institute
Shown are actives, neighbours in structure and some others; about 1.9% of the full set was active somewhere.
RAD54 inh: inhibitors of human RAD54 branch migration, primary screen, biochemical, fluorescence, single point. RAD54 Holliday junction branch migration, FAM/BHQ fluorescence. DNA repair and recombination protein RAD54-like (Homo sapiens), Q92698. AID 602329, 2012. 360,000 tested, 0.14% active. inhibition, % at 10.4 µM;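 active means mean normalized replicate activity at least 40 and at least half of replicates scoring 40 or more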;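 further: 0% = median of neutral control wells and 100% = median of positive control wells; inhibitors cause a drop in the FAM fluorescence signal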
Cneo AK release: Cryptococcus neoformans cell lysis inducers, primary screen, AK release luminescence, single concentration; C. neoformans lysis, adenylate kinase release luminescence, 4 h; normalised: neutral wells 0, clomiphene wells 100; lysis activity, % at 15 µM; 360,000 tested, 0.2% active; AID 651654, 2012;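 active means mean lysis activity across replicates of at least 80%, whatever share of replicates individually reach that level; inactive means mean lysis activity below 80%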
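Assay system: C. neoformans cells. Amount: yeast cell density of 5 × 10^6 cells/mL. Technique: AK luminescence. Buffer or medium: YPD. Times: static 4 h at 37 °C with compound, 1 h detection. Dosing: single-point compound dose. Read-out: lysis from increased AK signal.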
PglD inh: C. jejuni PglD acetyltransferase inhibitors, primary screen, biochemical, DTNB colorimetric, single point. UDP-N-acetylbacillosamine N-acetyltransferase PglD (Campylobacter jejuni). purified PglD enzyme, DTNB colorimetric CoA detection. inhibition, % at 12.5 µM. 360,000 tested, 0.098% active; in the data active means inhibition above about 16%, passing the limit was not always enough
Ecoli rRNA inh: reduced GFP signal of wild-type E. coli, primary screen, bacterial rRNA inhibitor project, GFP/RFP fluorescence, OD600, single point; 350,000 tested, 1.6% active; E. coli WT GFP vs humanized-ribosome RFP mutants, 24 h; stronger effect = lower value; DMSO median 0, no signal -100; AID 720706, 2013; GFP signal change (wild-type ribosome), % (test concentration not listed);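 active means significant combined selectivity score with lowered wild-type GFP, culture density cut under 30%, mutant RFP and density less affected; inactive means any of these conditions unmet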
RAD52 inh: RAD52 DNA annealing inhibitors, primary screen, biochemical, FRET, single point, set 2; recombinant RAD52 DNA annealing, FRET fluorescence; inhibition, % at 18.7 µM; 360,000 tested, 0.46% active; DNA repair protein RAD52 homolog (Homo sapiens), P43351;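 active means every replicate showing at least 50% inhibition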
Target sequence (P43351 whole entry, looked up): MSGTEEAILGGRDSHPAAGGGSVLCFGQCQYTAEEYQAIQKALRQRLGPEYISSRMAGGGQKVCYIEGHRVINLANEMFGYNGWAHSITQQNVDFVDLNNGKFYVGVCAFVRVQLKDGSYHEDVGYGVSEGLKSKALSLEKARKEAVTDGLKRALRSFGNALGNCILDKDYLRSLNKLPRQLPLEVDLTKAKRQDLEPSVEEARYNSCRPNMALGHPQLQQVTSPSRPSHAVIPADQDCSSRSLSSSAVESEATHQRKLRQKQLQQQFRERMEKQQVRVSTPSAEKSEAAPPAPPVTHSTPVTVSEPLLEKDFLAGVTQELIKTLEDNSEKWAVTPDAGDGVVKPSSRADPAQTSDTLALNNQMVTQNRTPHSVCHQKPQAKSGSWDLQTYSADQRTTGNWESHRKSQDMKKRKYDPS
An asterisk follows results filed as active.

Screening CO[C@@H]1CN(C)C(=O)c2ccc(NC(=O)Nc3cccc(F)c3)cc2OC[C@H](C)N(C(=O)C2CC2)C[C@H]1C returned Ecoli rRNA inh -18.
Screening COc1ccc(/C=C/C(=O)NCCc2nc3ccccc3[nH]2)cc1 returned RAD54 inh 0, Cneo AK release 2, PglD inh -4, Ecoli rRNA inh -26* and RAD52 inh 2.
Screening COC(=O)N/N=C/c1cn(Cc2ccc(Cl)cc2Cl)c2ccccc12 returned RAD54 inh 18, Cneo AK release -3, PglD inh 3, Ecoli rRNA inh -28* and RAD52 inh -7.
For COc1ccc(C#Cc2ccc3c(c2)[C@H]2[C@H](CCN2Cc2ccncc2)[C@@H](CO)N3)cc1 the results were Ecoli rRNA inh 5 and RAD52 inh 63*.
`CC=Cc1ccc2n(c1=O)C[C@H]1[C@H](CO)[C@@H](C(=O)N(C)C)N(C(=O)CC3CC3)[C@@H]21` (mixture of isomers) gave RAD54 inh -2, Cneo AK release 1, PglD inh -1, Ecoli rRNA inh 4 and RAD52 inh -7.
COC(=O)CC1(c2ccc(OC)cc2)C(=O)c2ccccc2C1=O was read as RAD54 inh -3, Cneo AK release 2, PglD inh 0, Ecoli rRNA inh -26* and RAD52 inh -2.
Screening Cc1cc(C)c2sc(N(CCCN(C)C)C(=O)c3ccc(S(=O)(=O)N(C)Cc4ccccc4)cc3)nc2c1 returned RAD54 inh -2, Cneo AK release 0, PglD inh 0, Ecoli rRNA inh -53 and RAD52 inh -35.
N#Cc1ccccc1COC(=O)c1cccc(S(=O)(=O)N2CCCC2)c1 was read as RAD54 inh 4, Cneo AK release -1, PglD inh -2, Ecoli rRNA inh -29* and RAD52 inh -9.
CCC1CCC2(CC1)NC(=O)N(CC(=O)NCc1ccc(Cl)cc1)C2=O (configuration not stated) was read as RAD54 inh -8, Cneo AK release 0, PglD inh 2, Ecoli rRNA inh 20 and RAD52 inh -18.
Screening C[C@H](CO)N1C[C@H](C)[C@H](CN(C)CC2CC2)OCCCC[C@H](C)Oc2ccc(NC(=O)Nc3ccc4c(c3)OCO4)cc2C1=O returned RAD54 inh 17, Cneo AK release 2, PglD inh 0 and RAD52 inh 55*.
Screening CCc1ccc(NC(=O)N(CCCN2CCOCC2)C(C)c2cc3cccc(OC)c3o2)cc1 (configuration not stated) returned RAD54 inh 2, Cneo AK release 4, PglD inh 5, Ecoli rRNA inh -22* and RAD52 inh -10.
Screening C[C@@H]1CCCCO[C@H](CN(C)Cc2ccncc2)[C@@H](C)CN([C@@H](C)CO)C(=O)c2cc(NC(=O)Nc3ccccc3)ccc2O1 returned RAD54 inh 11, Cneo AK release 81*, PglD inh 4, Ecoli rRNA inh -1 and RAD52 inh -9.
Screening CCCNC(=O)Nc1ccc2c(c1)C(=O)N(C)C[C@@H](OC)[C@@H](C)CN(C(=O)CC)[C@H](C)CO2 returned RAD54 inh -1, Cneo AK release 91*, PglD inh -3 and Ecoli rRNA inh 2.
Screening COc1cc(NC(=O)CCCOc2ccc(Cl)cc2Cl)c(C(=O)O)cc1OC returned RAD54 inh 0, Cneo AK release -1, PglD inh 1, Ecoli rRNA inh -31* and RAD52 inh -12.
Screening O=C(O)c1ccc(N/N=C/c2cn(Cc3ccccc3F)c3ccccc23)cc1 returned RAD54 inh 2, Cneo AK release 1, PglD inh 3, Ecoli rRNA inh -35* and RAD52 inh -4.
Screening C/C(=N\NC(N)=O)c1ccc(-n2ccnc2)cc1 returned RAD54 inh 3, Cneo AK release 0, PglD inh -6, Ecoli rRNA inh -16* and RAD52 inh -3.
Screening COc1cccc(-c2ccc(C3[C@@H]4CN(C(=O)c5ccc(F)cc5)C[C@H]3N4)cc2)c1 (some centres not stated) returned Ecoli rRNA inh -50 and RAD52 inh 52*.
C[C@@H]1CN([C@@H](C)CO)C(=O)c2cc(NS(=O)(=O)c3ccc(F)cc3)ccc2O[C@@H](C)CCCCO[C@H]1CN(C)Cc1ccc2c(c1)OCO2 was read as RAD54 inh -3, Cneo AK release 15, PglD inh -12, Ecoli rRNA inh 3 and RAD52 inh 26.
`CCc1ccc(N=C2NC(=O)/C(=C/c3cc(OC)c(OC)c(OC)c3)S2)cc1` gave RAD54 inh -6, Cneo AK release -2, PglD inh 4, Ecoli rRNA inh -6 and RAD52 inh -13.
C[C@@H]1CN([C@H](C)CO)C(=O)c2cc(NC(=O)C3CC3)ccc2O[C@@H]1CN(C)CC1CCCCC1 was read as RAD54 inh -25, Cneo AK release 7, PglD inh 1, Ecoli rRNA inh 1 and RAD52 inh 3.
For O=C(COC(=O)Cc1ccc(Cl)cc1)NCCc1ccccc1 the results were RAD54 inh -11, Cneo AK release -1, PglD inh 1, Ecoli rRNA inh -24* and RAD52 inh -13.
Screening CC(=O)Nc1cccc(NC(=O)c2ccc3[nH]c(C)c(C)c3c2)c1 returned RAD54 inh 0, Cneo AK release -3, PglD inh -4, Ecoli rRNA inh -4 and RAD52 inh -23.
Screening Cc1noc(C)c1S(=O)(=O)N(C)C[C@@H]1Oc2ccc(NC(=O)CCN3CCOCC3)cc2CC(=O)N([C@@H](C)CO)C[C@@H]1C returned Ecoli rRNA inh 2 and RAD52 inh -7.
Screening COc1cccc(/C=C/C(=O)OCC(=O)c2ccc3c(c2)NC(=O)CO3)c1OC returned RAD54 inh -4, Cneo AK release 1, PglD inh 0, Ecoli rRNA inh -20* and RAD52 inh -8.
`CCOC(=O)C1CCN(S(=O)(=O)c2ccc3c(c2)CCCN3C(C)=O)CC1` gave RAD54 inh 0, Cneo AK release -1 and PglD inh 0.
For CCc1cc2c3c([nH]c2cc1S(=O)(=O)N1CCC2(CC1)OCCO2)CCCC3=O the results were RAD54 inh 0, Cneo AK release 7, PglD inh -4, Ecoli rRNA inh -26* and RAD52 inh -1.
CC(=O)Nc1ccc(/C=C/c2ccc3cccc([N+](=O)[O-])c3n2)cc1 was read as RAD54 inh -2, Cneo AK release -1, PglD inh -1, Ecoli rRNA inh -16* and RAD52 inh -17.
Screening CCCNC(=O)N1CC2(CCN(S(=O)(=O)c3cccc(OC)c3)CC2)c2c(n(C)c3cc(OC)ccc23)[C@H]1CO returned Ecoli rRNA inh -3 and RAD52 inh -7.
c1ccc(CNc2nc(N3CCN(Cc4ccccc4)CC3)nc3ccccc23)cc1 was read as RAD54 inh 1, Cneo AK release 15, PglD inh -1, Ecoli rRNA inh -43* and RAD52 inh -7.
